Assays:
[1] = Drug uptake in baboon striatum at 5 mCi, iv measured during 90 mins; type: ADME, organism-based; settings: papio anubis, in vivo, 1.5 h
Summary of the method: (§1)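 Fasted baboon immobilized with ketamine (10 mg/kg, im), then anesthetized with 1.5–2.0% isoflurane by endotracheal tube and kept at 37 °C. A 10 min transmission scan preceded tracer. Tracer given as 5 ± 1 mCi iv bolus (S.A. 2300 ± 250 Ci/mmol). Emission collected 90 min in 3-D mode on HR+ PET. Arterial samples (30 over 90 min) gave the input function.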

[2] = Metabolic stability in baboon plasma assessed as unchanged radioligand at 12 mins by HPLC; type: ADME, cell-free; settings: papio anubis, read-out: Stability
Summary of the method: (§2)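 Arterial blood sampled at 2, 6, 12, 30, 60 and 90 min post-injection and spun; 0.5 ml plasma mixed with 0.7 ml acetonitrile, vortexed, centrifuged 14,000 rpm 4 min. Supernatant run on reverse-phase ODS HPLC (acetonitrile/0.1 M ammonium formate 35:65, 2 ml/min) with radioactivity detection. Parent percentage corrected for background and decay; QC tracer sample injected at start and end.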

[3] = Drug uptake in baboon temporal cortex at 5 mCi, iv measured during 90 mins; type: ADME, organism-based; settings: papio anubis, in vivo, 1.5 h; summary of the method: as §1
[4] = Drug uptake in baboon pareital cortex at 5 mCi, iv measured during 90 mins; type: ADME, organism-based; settings: papio anubis, in vivo, 1.5 h; summary of the method: as §1
[5] = Metabolic stability in baboon plasma assessed as unchanged radioligand at 90 mins by HPLC; type: ADME, cell-free; settings: papio anubis, read-out: Stability; summary of the method: as §2
[6] = Drug uptake in baboon amygdala at 5 mCi, iv measured during 90 mins; type: ADME, organism-based; settings: papio anubis, in vivo, 1.5 h; summary of the method: as §1
[7] = Metabolic stability in baboon plasma assessed as unchanged radioligand at 4 mins by HPLC; type: ADME, cell-free; settings: papio anubis, read-out: Stability
[8] = Metabolic stability in baboon plasma assessed as unchanged radioligand at 30 mins by HPLC; type: ADME, cell-free; settings: papio anubis, read-out: Stability; summary of the method: as §2
[9] = Metabolic stability in baboon plasma assessed as unchanged radioligand at 2 mins by HPLC; type: ADME, cell-free; settings: papio anubis, read-out: Stability; summary of the method: as §2
[10] = Fraction unbound in baboon plasma by HPLC; type: ADME, cell-free; settings: papio anubis
[11] = Drug uptake in baboon prefrontal cortex at 5 mCi, iv measured during 90 mins; type: ADME, organism-based; settings: papio anubis, in vivo, 1.5 h; summary of the method: as §1
[12] = Drug uptake in baboon hippocampus at 5 mCi, iv measured during 90 mins; type: ADME, organism-based; settings: papio anubis, in vivo, 1.5 h; summary of the method: as §1
[13] = Drug uptake in baboon cerebellum at 5 mCi, iv measured during 90 mins; type: ADME, organism-based; settings: papio anubis, in vivo, 1.5 h; summary of the method: as §1
[14] = Drug uptake in baboon anterior cingulate at 5 mCi, iv measured during 90 mins; type: ADME, organism-based; settings: papio anubis, in vivo, 1.5 h; summary of the method: as §1
[15] = Metabolic stability in baboon plasma assessed as unchanged radioligand at 60 mins by HPLC; type: ADME, cell-free; settings: papio anubis, read-out: Stability; summary of the method: as §2
[16] = Fraction unbound in human plasma by HPLC; type: ADME, cell-free
[17] = Drug uptake in baboon parahippocampal gyrus at 5 mCi, iv measured during 90 mins; type: ADME, organism-based; settings: papio anubis, in vivo, 1.5 h; summary of the method: as §1

SMILES: COc1ccc(S(=O)(=O)Nc2cc(Cl)cc(Cl)c2O[11CH3])cc1N1CCNCC1
- Drug uptake [1]: Not Active
- remaining at 0.2 h [2]: 71%
- Drug uptake [3]: Active
- Drug uptake [4]: Active
- remaining at 1.5 h [5]: 27%
- Drug uptake [6]: Active
- remaining at 4 min [7]: 94%
- remaining at 0.5 h [8]: 45%
- remaining at 2 min [9]: 99%
- fraction unbound [10]: 0.05
- Drug uptake [11]: Not Active
- Drug uptake [12]: Active
- Drug uptake [13]: Not Active
- Drug uptake [14]: Not Active
- remaining at 1 h [15]: 32%
- fraction unbound [16]: 0.01
- Drug uptake [17]: Active

Reference: ChEMBL document CHEMBL1821588, “Synthesis and in vivo evaluation of [O-methyl-11C] N-[3,5-dichloro-2-(methoxy)phenyl]-4-(methoxy)-3-(1-piperazinyl)benzenesulfonamide as an imaging probe for 5-HT6 receptors” (Bioorg Med Chem, 2011)
